Activity calls are given as the source filed them. The calls are words filed in the database; no cut-off is given here.

The target in assay [1] is T1, Tyrosine-protein kinase receptor UFO (Homo sapiens, UniProt P30530).
T1 sequence (P30530 whole entry): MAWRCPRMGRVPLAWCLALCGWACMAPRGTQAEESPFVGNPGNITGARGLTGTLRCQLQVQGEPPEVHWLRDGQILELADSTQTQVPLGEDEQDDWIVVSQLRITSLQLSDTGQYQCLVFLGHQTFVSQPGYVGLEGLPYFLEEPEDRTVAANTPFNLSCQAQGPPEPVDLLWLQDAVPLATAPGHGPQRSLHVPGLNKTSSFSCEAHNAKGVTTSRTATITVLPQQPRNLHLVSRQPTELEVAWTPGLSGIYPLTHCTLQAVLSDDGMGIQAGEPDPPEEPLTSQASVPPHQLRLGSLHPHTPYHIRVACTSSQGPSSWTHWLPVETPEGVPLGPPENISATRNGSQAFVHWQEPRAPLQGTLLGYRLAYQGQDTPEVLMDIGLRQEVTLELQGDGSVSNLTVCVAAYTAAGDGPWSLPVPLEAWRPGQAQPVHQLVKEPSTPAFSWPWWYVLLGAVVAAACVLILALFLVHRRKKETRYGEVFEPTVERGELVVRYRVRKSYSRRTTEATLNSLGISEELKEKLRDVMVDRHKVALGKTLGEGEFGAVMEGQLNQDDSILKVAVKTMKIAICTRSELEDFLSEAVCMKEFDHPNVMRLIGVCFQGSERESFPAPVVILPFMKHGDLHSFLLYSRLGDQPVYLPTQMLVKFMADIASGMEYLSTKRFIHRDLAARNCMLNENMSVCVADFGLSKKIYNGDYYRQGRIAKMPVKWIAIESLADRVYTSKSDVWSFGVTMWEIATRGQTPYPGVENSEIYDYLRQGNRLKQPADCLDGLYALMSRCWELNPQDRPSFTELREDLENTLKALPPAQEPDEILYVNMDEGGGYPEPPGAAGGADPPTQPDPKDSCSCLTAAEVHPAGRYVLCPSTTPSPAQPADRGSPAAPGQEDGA
Description: Inhibition of AXL (unknown origin) phosphorylation after 1 hr by ELISA. For orientation: An ELISA detects its analyte on a solid surface through an enzyme-linked reagent.

For assay [2], the target named is Tyrosine-protein kinase receptor UFO (Homo sapiens) (UniProt P30530). Description: Inhibition of AXL (unknown origin) using biotinylated peptide as substrate at 10 uM by TR-FRET assay relative to control.
The target of assay [3] is T2, Hepatocyte growth factor receptor (Homo sapiens, UniProt P08581). Description: Inhibition of c-MET (unknown origin) using fluorescence labeled peptide as substrate at 10 uM by IMAP assay relative to control. An outline of the steps:
(§1)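 IMAP fluorescence-polarization kinase assay at 10 µmol/L compound, run in triplicate by a contract lab. A fluorescently labeled substrate peptide is phosphorylated, then nanoparticles carrying trivalent metal bind the phosphopeptide and slow its rotation. Read-out is fluorescence polarization, expressed as percent inhibition.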

Assay [4] addresses T2, Hepatocyte growth factor receptor. Description: Inhibition of c-MET (unknown origin) using biotinylated peptide as substrate at 10 uM by TR-FRET assay relative to control.
Assay [5] has as its target Proto-oncogene tyrosine-protein kinase Src (Homo sapiens, UniProt P12931). Description: Inhibition of SRC (unknown origin) using fluorescence labeled peptide as substrate at 10 uM by IMAP assay relative to control. An outline of the steps: as §1
For assay [6], the target named is Tyrosine-protein kinase ABL1 (Homo sapiens) (UniProt P00519). Description: Inhibition of ABL (unknown origin) using fluorescence labeled peptide as substrate at 10 uM by IMAP assay relative to control. The gist of the method:
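IMAP fluorescence-polarization kinase assay: fluorescently labelled substrate peptide phosphorylated, then captured by trivalent-metal nanoparticles, slowing rotation. Compound at 10 µM, triplicates, percent inhibition reported.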

Assay [7] has the same target. In words: Inhibition of ABL (unknown origin) using biotinylated peptide as substrate at 10 uM by TR-FRET assay relative to control. (TR-FRET usually uses a lanthanide donor and a delayed reading to cut background.)
Assay [8] addresses Mast/stem cell growth factor receptor Kit (Homo sapiens) (UniProt P10721). In words: Inhibition of cKIT (unknown origin) using fluorescence labeled peptide as substrate at 10 uM by IMAP assay relative to control. The gist of the method: as §1
For assay [9] the target is unchanged. Description: Inhibition of cKIT (unknown origin) using biotinylated peptide as substrate at 10 uM by TR-FRET assay relative to control.
Assay [10] addresses Angiopoietin-1 receptor (Homo sapiens) (UniProt Q02763). Description: Inhibition of TIE2 (unknown origin) using fluorescence labeled peptide as substrate at 10 uM by IMAP assay relative to control. An outline of the steps:
as §1

Assay [11] has the same target. In words: Inhibition of TIE2 (unknown origin) using biotinylated peptide as substrate at 10 uM by TR-FRET assay relative to control.
Assay [12] deals with Platelet-derived growth factor receptor beta (Homo sapiens) (UniProt P09619). In words: Inhibition of PDGFRbeta (unknown origin) using fluorescence labeled peptide as substrate at 10 uM by IMAP assay relative to control. The gist of the method: as §1
In assay [13] the target is T3, Aurora kinase A (Homo sapiens) (UniProt O14965).
T3 sequence (whole entry): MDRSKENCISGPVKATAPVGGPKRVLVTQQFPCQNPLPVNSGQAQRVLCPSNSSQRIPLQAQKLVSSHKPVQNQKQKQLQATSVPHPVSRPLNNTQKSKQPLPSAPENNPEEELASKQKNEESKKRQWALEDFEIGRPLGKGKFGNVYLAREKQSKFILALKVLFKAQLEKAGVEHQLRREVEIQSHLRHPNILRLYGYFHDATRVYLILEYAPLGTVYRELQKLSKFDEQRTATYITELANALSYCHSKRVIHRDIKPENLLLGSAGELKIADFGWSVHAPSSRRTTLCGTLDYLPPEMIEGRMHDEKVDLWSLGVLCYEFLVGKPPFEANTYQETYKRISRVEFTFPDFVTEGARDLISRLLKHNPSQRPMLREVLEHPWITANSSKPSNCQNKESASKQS
In words: Inhibition of AurA (unknown origin) using fluorescence labeled peptide as substrate at 10 uM by IMAP assay relative to control. An outline of the steps: as §1

In assay [14] the target is Vascular endothelial growth factor receptor 2 (Homo sapiens) (UniProt P35968). Description: Inhibition of VEGFR2 (unknown origin) using fluorescence labeled peptide as substrate at 10 uM by IMAP assay relative to control. An outline of the steps:
as §1

For assay [15], the target named is T1, Tyrosine-protein kinase receptor UFO. In words: Inhibition of AXL (unknown origin).
The target of assay [16] is Epidermal growth factor receptor (Homo sapiens, UniProt P00533). Description: Inhibition of wild type EGFR (unknown origin).
Assay [17] relates to MDA-MB-231. Description: Antimigratory activity against human MDA-MB-231 cells after 3.5 hrs by microscopy based Boyden chamber assay. In kind it is functional, cell-based. The note with it: MDA-MB-231, 3.5 h. An outline of the steps: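 Modified Boyden chamber: MDA-MB-231 cells plated in 0.1% FCS medium, migrating through 8 µm pore membrane toward 1% FCS chemoattractant for 3.5 h; transmigrated cells counted microscopically in at least 5 random fields per well.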

Assay [18] has as its system MDA-MB-231. In words: Anti-invasive activity against human MDA-MB-231 cells up to 3 uM after 5 hrs by matrigel assay. The format is functional, cell-based. An outline of the steps:
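MDA-MB-231 cells (7000/well) seeded on polymerized 3 mg/mL Matrigel (set ≥16 h at 37°C) in serum-free medium; inhibitor added at seeding, aggregates forming over 5 h.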

Assay [19] is described as follows: Ratio of IC50 for antimigratory activity against human MDA-MB-231 cells after 3.5 hrs by microscopy based Boyden chamber assay to IC50 for inhibition of AXL (unknown origin).

Chain of Vascular endothelial growth factor receptor 2 (Homo sapiens) (P35968 whole entry): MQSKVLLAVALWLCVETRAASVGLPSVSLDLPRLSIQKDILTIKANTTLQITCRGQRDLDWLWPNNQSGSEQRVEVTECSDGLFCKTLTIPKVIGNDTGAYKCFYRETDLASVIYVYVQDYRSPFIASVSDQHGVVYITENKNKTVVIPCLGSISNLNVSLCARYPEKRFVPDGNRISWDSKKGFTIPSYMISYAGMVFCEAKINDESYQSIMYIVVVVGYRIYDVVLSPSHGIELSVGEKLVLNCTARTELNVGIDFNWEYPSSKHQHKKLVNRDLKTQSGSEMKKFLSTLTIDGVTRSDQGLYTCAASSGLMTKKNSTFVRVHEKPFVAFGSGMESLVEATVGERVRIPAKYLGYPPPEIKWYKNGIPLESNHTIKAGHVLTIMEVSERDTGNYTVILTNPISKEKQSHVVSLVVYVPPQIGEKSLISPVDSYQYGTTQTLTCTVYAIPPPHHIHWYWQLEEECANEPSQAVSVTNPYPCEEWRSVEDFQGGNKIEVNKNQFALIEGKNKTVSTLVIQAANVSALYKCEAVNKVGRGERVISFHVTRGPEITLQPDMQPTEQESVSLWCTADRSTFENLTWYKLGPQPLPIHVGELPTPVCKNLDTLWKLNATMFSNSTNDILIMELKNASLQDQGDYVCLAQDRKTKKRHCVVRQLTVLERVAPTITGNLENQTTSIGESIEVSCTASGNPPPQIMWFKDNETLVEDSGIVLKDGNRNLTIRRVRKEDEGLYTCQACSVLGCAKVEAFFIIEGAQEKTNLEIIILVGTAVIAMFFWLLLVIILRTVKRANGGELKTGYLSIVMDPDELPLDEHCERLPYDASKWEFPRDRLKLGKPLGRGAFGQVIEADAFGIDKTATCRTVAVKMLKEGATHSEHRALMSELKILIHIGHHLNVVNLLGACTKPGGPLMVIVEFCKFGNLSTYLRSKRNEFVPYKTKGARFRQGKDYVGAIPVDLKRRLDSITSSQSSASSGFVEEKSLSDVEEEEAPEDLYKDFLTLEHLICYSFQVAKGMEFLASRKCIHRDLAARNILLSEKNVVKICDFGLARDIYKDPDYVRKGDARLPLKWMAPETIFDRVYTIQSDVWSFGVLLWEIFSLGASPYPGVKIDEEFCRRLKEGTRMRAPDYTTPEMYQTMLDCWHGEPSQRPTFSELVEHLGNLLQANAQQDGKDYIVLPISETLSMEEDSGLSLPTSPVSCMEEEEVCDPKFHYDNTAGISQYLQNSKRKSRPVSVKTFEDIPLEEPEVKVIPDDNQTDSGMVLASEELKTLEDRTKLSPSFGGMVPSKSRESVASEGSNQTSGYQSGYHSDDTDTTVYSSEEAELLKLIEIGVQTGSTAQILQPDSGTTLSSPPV
Chain of Epidermal growth factor receptor (P00533 whole entry): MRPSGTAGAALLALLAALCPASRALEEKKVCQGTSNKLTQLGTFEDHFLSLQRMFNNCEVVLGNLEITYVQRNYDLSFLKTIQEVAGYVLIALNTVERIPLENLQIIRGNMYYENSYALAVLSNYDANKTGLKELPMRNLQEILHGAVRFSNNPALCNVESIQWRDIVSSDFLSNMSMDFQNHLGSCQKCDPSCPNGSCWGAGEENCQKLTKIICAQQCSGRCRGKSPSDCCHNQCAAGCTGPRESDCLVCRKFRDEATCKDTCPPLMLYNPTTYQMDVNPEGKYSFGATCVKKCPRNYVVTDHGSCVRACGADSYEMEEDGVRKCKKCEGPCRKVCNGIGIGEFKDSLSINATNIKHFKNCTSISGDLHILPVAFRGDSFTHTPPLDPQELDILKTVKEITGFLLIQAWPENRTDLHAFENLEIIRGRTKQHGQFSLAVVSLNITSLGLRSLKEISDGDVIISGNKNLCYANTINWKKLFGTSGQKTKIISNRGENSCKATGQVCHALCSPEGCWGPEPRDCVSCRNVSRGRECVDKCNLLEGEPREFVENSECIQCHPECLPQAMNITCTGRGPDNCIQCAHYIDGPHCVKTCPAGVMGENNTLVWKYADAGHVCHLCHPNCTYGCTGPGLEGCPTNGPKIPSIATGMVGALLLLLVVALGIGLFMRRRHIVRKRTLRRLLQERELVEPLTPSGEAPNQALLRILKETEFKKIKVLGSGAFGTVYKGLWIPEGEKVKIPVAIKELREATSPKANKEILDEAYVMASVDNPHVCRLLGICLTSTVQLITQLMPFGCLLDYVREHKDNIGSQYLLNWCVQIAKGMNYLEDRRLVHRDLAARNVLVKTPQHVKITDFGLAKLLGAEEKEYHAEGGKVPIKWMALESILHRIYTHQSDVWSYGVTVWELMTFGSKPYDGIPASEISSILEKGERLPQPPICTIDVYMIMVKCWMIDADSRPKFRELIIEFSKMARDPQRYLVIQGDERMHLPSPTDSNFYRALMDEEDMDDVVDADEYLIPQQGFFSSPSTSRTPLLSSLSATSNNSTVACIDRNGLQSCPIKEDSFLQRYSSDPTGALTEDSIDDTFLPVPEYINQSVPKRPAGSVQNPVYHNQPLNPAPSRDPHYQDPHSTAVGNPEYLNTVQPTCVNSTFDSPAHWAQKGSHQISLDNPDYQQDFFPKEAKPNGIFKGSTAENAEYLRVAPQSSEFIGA
Chain of Mast/stem cell growth factor receptor Kit (Homo sapiens) (P10721 whole entry): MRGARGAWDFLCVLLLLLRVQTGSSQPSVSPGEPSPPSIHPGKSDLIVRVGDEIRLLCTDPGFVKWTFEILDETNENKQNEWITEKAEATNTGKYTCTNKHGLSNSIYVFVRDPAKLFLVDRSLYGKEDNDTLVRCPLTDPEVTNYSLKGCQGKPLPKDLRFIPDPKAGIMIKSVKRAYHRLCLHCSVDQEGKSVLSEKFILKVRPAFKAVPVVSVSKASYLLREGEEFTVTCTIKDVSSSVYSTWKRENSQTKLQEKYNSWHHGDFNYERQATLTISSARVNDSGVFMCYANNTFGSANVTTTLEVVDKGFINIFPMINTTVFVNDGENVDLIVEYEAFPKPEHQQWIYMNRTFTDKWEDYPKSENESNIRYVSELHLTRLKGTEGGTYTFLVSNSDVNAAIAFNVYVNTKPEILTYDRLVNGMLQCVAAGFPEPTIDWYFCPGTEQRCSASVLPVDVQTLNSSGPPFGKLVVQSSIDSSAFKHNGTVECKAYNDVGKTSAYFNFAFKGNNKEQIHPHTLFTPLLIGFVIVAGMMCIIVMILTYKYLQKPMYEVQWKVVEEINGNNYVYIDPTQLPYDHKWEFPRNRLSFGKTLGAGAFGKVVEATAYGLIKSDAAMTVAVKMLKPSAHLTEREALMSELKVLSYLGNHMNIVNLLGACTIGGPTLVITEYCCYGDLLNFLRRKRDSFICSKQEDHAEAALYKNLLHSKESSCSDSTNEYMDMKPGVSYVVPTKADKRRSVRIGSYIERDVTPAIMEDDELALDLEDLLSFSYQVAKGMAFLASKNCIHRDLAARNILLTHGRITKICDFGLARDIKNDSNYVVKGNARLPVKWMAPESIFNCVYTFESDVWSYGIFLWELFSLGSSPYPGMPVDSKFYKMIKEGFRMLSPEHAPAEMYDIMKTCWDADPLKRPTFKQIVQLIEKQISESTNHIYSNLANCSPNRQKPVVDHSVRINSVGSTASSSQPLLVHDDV
Chain of Angiopoietin-1 receptor (Homo sapiens) (Q02763 whole entry): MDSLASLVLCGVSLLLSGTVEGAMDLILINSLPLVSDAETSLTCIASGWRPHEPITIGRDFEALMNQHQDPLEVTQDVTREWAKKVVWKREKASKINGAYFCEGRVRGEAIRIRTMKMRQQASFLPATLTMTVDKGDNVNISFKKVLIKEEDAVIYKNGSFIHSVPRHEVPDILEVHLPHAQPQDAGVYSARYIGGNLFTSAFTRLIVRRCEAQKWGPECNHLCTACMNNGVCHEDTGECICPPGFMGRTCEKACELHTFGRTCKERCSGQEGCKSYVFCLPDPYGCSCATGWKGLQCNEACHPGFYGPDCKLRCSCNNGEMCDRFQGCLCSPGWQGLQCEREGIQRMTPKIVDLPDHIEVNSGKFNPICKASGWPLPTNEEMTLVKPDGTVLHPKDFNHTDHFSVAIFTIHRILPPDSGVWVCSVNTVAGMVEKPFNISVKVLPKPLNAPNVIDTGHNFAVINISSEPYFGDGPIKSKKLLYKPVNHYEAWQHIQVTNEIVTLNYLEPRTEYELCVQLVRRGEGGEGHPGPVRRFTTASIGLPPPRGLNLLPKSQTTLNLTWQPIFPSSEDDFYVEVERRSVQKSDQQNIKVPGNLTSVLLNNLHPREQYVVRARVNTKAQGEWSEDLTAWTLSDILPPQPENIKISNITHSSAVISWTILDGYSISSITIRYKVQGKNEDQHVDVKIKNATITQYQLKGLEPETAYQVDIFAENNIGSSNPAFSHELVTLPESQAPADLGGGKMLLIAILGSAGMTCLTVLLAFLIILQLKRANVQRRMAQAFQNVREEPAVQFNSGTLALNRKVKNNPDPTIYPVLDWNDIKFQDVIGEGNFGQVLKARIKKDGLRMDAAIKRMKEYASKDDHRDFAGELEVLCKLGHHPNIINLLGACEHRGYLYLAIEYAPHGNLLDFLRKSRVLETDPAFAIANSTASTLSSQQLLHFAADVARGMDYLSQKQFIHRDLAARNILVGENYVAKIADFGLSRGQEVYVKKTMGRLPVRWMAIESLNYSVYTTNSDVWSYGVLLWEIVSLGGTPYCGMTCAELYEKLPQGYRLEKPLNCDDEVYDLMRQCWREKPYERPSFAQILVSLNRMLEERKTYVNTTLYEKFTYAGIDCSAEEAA

For orientation: IC50 means the concentration that gives 50% inhibition. Low readings indicate higher potency, high ones lower potency. `COc1cc2c(Oc3ccc(NS(=O)(=O)c4ccccc4C(F)(F)F)cc3F)ccnc2cc1OCCCN1CCN(C)CC1`: the IC50 in assay [1] is 21 nM; in assay [15], 21 nM; in assay [16], 281 nM; in the assay with MDA-MB-231 [17], 4600 nM. Also, the Efficacy in [2], in [3], in assay [4], in assay [5], in [6] and in assay [7] was 83 to 100% in each case. Besides, the Efficacy in assay [8], in assay [9], in assay [10], in assay [11], in assay [12] and in assay [13] was 83 to 100% in each case. This compound also displayed an Efficacy in [14] of 83 to 100%. The inhibition result in the assay on MDA-MB-231 [18] was “Active”. The “Ratio IC50” value in assay [19] was greater than 50.
Take `COc1cc2c(Oc3ccc(NS(=O)(=O)c4cc(F)ccc4F)cc3F)ccnc2cc1OCCCN1CCCC(C)C1` (stereo unspecified): the IC50 in [1] stood at 28 nM; in [15], 28 nM; in assay [16] it was 1130 nM; in the assay with MDA-MB-231 [17], 3300 nM. Also, the Efficacy in [2], in [3], in assay [4], in assay [5], in [6] and in assay [7] was 83 to 100% each time. In addition, the Efficacy in [8], in assay [9], in assay [10], in assay [11], in assay [12] and in assay [13] was 83 to 100% in each case. In assay [14], the Efficacy lay within 83 to 100%. In addition, in the assay with MDA-MB-231 [18], the inhibition result is “Active”. Besides, the “Ratio IC50” value in assay [19] is recorded as greater than 50.
Take `COc1cc2c(Oc3ccc(NS(=O)(=O)c4c(F)cccc4F)cc3F)ccnc2cc1OCCCN1CCN(C)CC1`: the IC50 in assay [1] amounted to 35 nM; in assay [15], 35 nM; in assay [16] it was 178 nM; in the assay on MDA-MB-231 [17] it was 1500 nM. In addition, the Efficacy in assay [2], in [3], in assay [4], in assay [5], in assay [6] and in [7] was 83 to 100% in each case. Besides, the Efficacy in [8], in [9], in [10], in [11], in [12] and in assay [13] was 83 to 100% throughout. Besides, the Efficacy in assay [14] lay in the range of 83 to 100%. Besides, in the assay on MDA-MB-231 [18], the inhibition entry was “Active”. The “Ratio IC50” value in [19] was greater than 50.
Regarding `COc1cc2c(Oc3ccc(NS(=O)(=O)c4cc(F)ccc4F)cc3F)ccnc2cc1OCCCN1CCN(C)CC1`, the half-inhibitory concentration (IC50) in assay [1] was found to be 27 nM; in assay [15], 27 nM; in assay [16] it was 149 nM; in the assay on MDA-MB-231 [17] it was 2500 nM. The Efficacy in assay [2], in assay [3], in [4], in assay [5], in assay [6] and in [7] was 83 to 100% throughout. Moreover, the Efficacy in assay [8], in assay [9], in assay [10], in assay [11], in assay [12] and in assay [13] was 83 to 100% each time. The compound also returned an Efficacy in assay [14] of 83 to 100%. In addition, the inhibition entry in the assay on MDA-MB-231 [18] is “Active”. The “Ratio IC50” value in [19] was greater than 50.

Values taken from ChEMBL document CHEMBL4371006, “Discovery of N-[4-(Quinolin-4-yloxy)phenyl]benzenesulfonamides as Novel AXL Kinase Inhibitors” (J Med Chem, 2018).
